The list is not random: actives were taken first. Their share in the collection is about 11%.
Htt clearance = mutant huntingtin protein clearance. inhibition, % at 1.5 µM. HeLa Exon1htt(103Q)mCFP, aggregate imaging; zero = plate's median compound well. 47,000 tested, 0.42% active;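 active means inhibition of aggregate fluorescence above about 70%, also judged a hit by eye on the cell image, limit read from the data, passing the limit was not always enough; inconclusive means no rule stated for this call; inactive means not judged a hit on image review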;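 further: cells exposed to compound for three days before fixation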
M1 antagonist = antagonists of rat M1 muscarinic receptor. P08482. CHO-M1 cells, Fluo-4 calcium, ACh EC80 antagonist mode; active compounds read low. B-score at 10 µM. 64,000 tested, 3.4% active;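 active means calcium fluorescence response, raw or row-and-column corrected B-score, differing from the plate sample mean either way at a set confidence level, mostly lower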
Target sequence (P08482 whole entry, looked up): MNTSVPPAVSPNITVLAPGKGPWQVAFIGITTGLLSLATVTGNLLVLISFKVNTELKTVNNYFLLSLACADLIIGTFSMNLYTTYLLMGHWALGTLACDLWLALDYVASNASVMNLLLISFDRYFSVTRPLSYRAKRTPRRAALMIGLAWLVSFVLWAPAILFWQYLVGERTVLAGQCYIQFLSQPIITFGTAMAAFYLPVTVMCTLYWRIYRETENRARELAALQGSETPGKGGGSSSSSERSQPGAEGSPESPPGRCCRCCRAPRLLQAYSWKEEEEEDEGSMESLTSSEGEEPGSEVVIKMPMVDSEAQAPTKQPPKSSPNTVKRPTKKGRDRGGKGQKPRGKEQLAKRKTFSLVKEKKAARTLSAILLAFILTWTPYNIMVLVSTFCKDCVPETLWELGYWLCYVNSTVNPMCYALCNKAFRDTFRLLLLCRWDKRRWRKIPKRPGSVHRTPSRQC
RORA act = activators of human nuclear receptor RORA. AID 560. 65,000 tested, 1.5% active. P35398. CHO-K1 Gal4-RORA LBD luciferase reporter, luminescence; percent increase over mock-subtracted basal signal. activation, % at 10 µM;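 active means activation above the mean of all tested compounds plus 3 SD, cut at about 49% in these data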
D1 allo mod = allosterically modulates the human D1 dopamine receptor. 58,000 tested, 5.9% active. HEK293 D1, CRE-luciferase, dopamine EC30 potentiation; actives deviate in either direction. B-score at 10 µM;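 active means luminescence count or its row- and column-corrected plate score outside the 99.7% band of the plate's sample wells, on either side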
M1 agonist = activates the M1 muscarinic receptor; CHO-M1 cells, Fluo-4 calcium fluorescence, agonist mode; active compounds read high; B-score at 10 µM; 64,000 tested, 3% active;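 active means fluorescence rise, raw or as B-score row- and column-corrected plate score, outside the 99.7% band of its plate's samples, either direction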
SF-1 act = activators of human nuclear receptor SF-1; CHO-K1 Gal4-SF-1 LBD luciferase reporter; % increase over DMSO SF-1-specific signal; 65,000 tested, 1.9% active; activation, % at 10 µM;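 active means activation above the mean activation of all tested compounds plus 3 SD, cut at about 50% in these data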
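material = CHO-K1 cells with Gal4–hSF-1 LBD chimera plus Gal4-driven luciferase | compound = 10 µM single point, 1% DMSO | incubation = 20 h compound exposure at 37 °C after 1 h cell settling | measured by = SteadyLite luciferase luminescence | evaluation = percent activation relative to DMSO median and mock-transfected background | control set = DMSO negative control and −SF1 background wells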
M1 agonist conf = confirmation of rat M1 muscarinic receptor agonists | shares compounds with M1 agonist | CHO-M1 cells, Fluo-4 calcium fluorescence, agonist mode; actives lie on both sides | fluorescence change (max-min) at 10 µM | 1,700 tested, 19% active | AID 1488;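 active means fluorescence change differs from the solvent-only DMSO control mean at a set confidence level in both duplicate runs; inconclusive means differs from solvent-only control mean in just one of two runs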;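 further: an EC20 dose of acetylcholine follows compound addition during the same imaging run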
M4 ag counter = rat M4 muscarinic agonism, M1 counter-screen. shares compounds with M1 agonist. CHO M4/Gqi5 cells, Fluo-4 calcium fluorescence, agonist mode; actives lie on both sides. fluorescence change (max-min) at 10 µM. 1,700 tested, 9% active. AID 1741;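 active means fluorescence change differing from the plate's solvent-only control wells at 99.7% confidence in both duplicates, whether higher or lower; inconclusive means differs from solvent controls in only one of two duplicates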
Hits are given with their value.

What do the screens show for `CC(=O)c1ccc(NC(=O)N2CCN(c3cccc(Cl)c3)CC2)cc1`?
Htt clearance: inactive; M1 antagonist: -2.8; RORA act: inactive; D1 allo mod: inactive; M1 agonist: 5.15; SF-1 act: inactive; M1 agonist conf: inconclusive; M4 ag counter: inactive

Results for COCCn1c(N)c(C(=O)NCC2CCCO2)c2nc3ccccc3nc21 (configuration not stated) ?
Htt clearance: inactive; M1 antagonist: inactive; RORA act: inactive; D1 allo mod: inactive; M1 agonist: 7.8; SF-1 act: inactive; M1 agonist conf: -26; M4 ag counter: inconclusive

What do the screens show for `O=C(Nc1ccc2c(c1)Cc1ccccc1-2)c1cc2ccccc2o1`?
Htt clearance: inactive

How did CCn1c(CCn2ccnc2C)n[nH]c1=S do in these assays?
Htt clearance: inactive; M1 antagonist: -7.26; RORA act: inactive; D1 allo mod: inactive; M1 agonist: 52.8; SF-1 act: inactive; M1 agonist conf: 225; M4 ag counter: inconclusive

Results for CN(C)c1ccc(-c2nn3c(-c4ccncc4)nnc3s2)cc1 ?
M1 antagonist: inactive; RORA act: inactive; D1 allo mod: inactive; M1 agonist: inactive; SF-1 act: inactive

What do the screens show for `CCOC(=O)C1CCCN(CC(O)COc2ccc(OC)cc2C(C)(C)C)C1` (configuration not stated)?
M1 antagonist: -6.7; RORA act: inactive; D1 allo mod: inactive; M1 agonist: 20; SF-1 act: inactive; M1 agonist conf: 335; M4 ag counter: inactive

How did CC(C)(C)C(=O)Nc1sc2c(c1C#N)CCCCC2 do in these assays?
Htt clearance: inactive

What do the screens show for `O=C(NC1CCCC1)c1cccc(S(=O)(=O)N2CCCCC2)c1`?
Htt clearance: inactive; M1 antagonist: inactive; RORA act: inactive; D1 allo mod: inactive; M1 agonist: inactive; SF-1 act: inactive

What do the screens show for `Cc1ccccc1Cn1ccc(NC(=O)CCSc2nc(-c3ccco3)cc(C(F)(F)F)n2)n1`?
Htt clearance: inactive; M1 antagonist: inactive; RORA act: inactive; D1 allo mod: inactive; M1 agonist: inactive; SF-1 act: inactive

Results for Cc1ccccc1Cn1ccc(NC(=O)c2cnn3c(C(F)(F)F)cc(-c4ccco4)nc23)n1 ?
M1 antagonist: -2.65; RORA act: inactive; D1 allo mod: -4.44; M1 agonist: 9.18; SF-1 act: inactive; M1 agonist conf: inconclusive; M4 ag counter: inconclusive

Results for Nc1ccc2nc(-c3ccc(Cl)cc3)[nH]c2c1 ?
M1 antagonist: inactive; RORA act: 82; M1 agonist: -2.2; SF-1 act: 64; M1 agonist conf: inconclusive; M4 ag counter: inactive

Results for Cc1cccc(-n2c(C)nc3c(cnn3-c3ccc(F)cc3)c2=O)c1 ?
Htt clearance: inactive; M1 antagonist: inactive; RORA act: inactive; D1 allo mod: inactive; M1 agonist: 9.38; SF-1 act: inactive; M1 agonist conf: inactive; M4 ag counter: inconclusive

What do the screens show for `CC(=O)N(C)c1ccc(NC(=O)c2ccccc2C(=O)O)cc1`?
Htt clearance: inactive; M1 antagonist: inactive; RORA act: inactive; D1 allo mod: inactive; M1 agonist: inactive; SF-1 act: inactive

What do the screens show for `COCC(=O)Nc1ccc(N(C)C)cc1`?
Htt clearance: inactive; M1 antagonist: inactive; RORA act: inactive; D1 allo mod: inactive; M1 agonist: -2.9; SF-1 act: inactive; M1 agonist conf: -33; M4 ag counter: inactive

What do the screens show for `CC(C(=O)NCC1CCCO1)n1cccc1C(=O)c1ccccc1` (configuration not stated)?
M1 antagonist: 2.26; RORA act: inactive; D1 allo mod: inactive; M1 agonist: 20.9; SF-1 act: inactive; M1 agonist conf: inactive; M4 ag counter: inconclusive

What do the screens show for `O=C(CSc1nnc(-c2cccs2)n1Cc1ccccc1)NCc1ccc2c(c1)OCO2`?
Htt clearance: inactive

Results for COc1ccc(OC)c(C(c2nnnn2C2CCCC2)N2CCN(c3ccccc3)CC2)c1 (configuration not stated) ?
M1 antagonist: inactive; RORA act: inactive; D1 allo mod: inactive; M1 agonist: -1.66; SF-1 act: inactive; M1 agonist conf: inactive; M4 ag counter: inactive

What do the screens show for `CCOC(=O)N1CCN(C(=O)CSc2nc3ccccc3c(=O)n2-c2ccccc2)CC1`?
Htt clearance: inactive; M1 antagonist: inactive; RORA act: inactive; D1 allo mod: inactive; M1 agonist: 3.8; SF-1 act: inactive; M1 agonist conf: inconclusive; M4 ag counter: inconclusive

Results for Cn1c(=O)n(CC(=O)OCc2ccccc2)c(=O)c2c1nc1n2CCCN1C1CCCCC1 ?
Htt clearance: inactive; M1 antagonist: inactive; RORA act: inactive; D1 allo mod: inactive; M1 agonist: inactive; SF-1 act: inactive

What do the screens show for `CCOC(=O)C1CCCN(CCC(=O)Nc2ccc3c(c2)CCC3)C1` (configuration not stated)?
M1 antagonist: -3.62; RORA act: inactive; D1 allo mod: inactive; M1 agonist: 15.5; SF-1 act: inactive; M1 agonist conf: 150; M4 ag counter: inactive

Results for COc1ccccc1-c1noc(CCC(=O)Nc2cc(C(F)(F)F)ccc2Cl)n1 ?
Htt clearance: inactive; M1 antagonist: inactive; RORA act: inactive; D1 allo mod: inactive; M1 agonist: inactive; SF-1 act: inactive

Results for Cc1ccc(C)c(N2CCN(C(=O)c3cc(S(=O)(=O)N4CCOCC4)ccc3F)CC2)c1 ?
M1 antagonist: inactive; RORA act: inactive; D1 allo mod: inactive; M1 agonist: inactive; SF-1 act: inactive

What do the screens show for `O=C(Cn1nnc(-c2ccccc2-n2cnnn2)n1)N1CCCCC1`?
Htt clearance: inactive; M1 antagonist: inactive; RORA act: inactive; D1 allo mod: inactive; M1 agonist: inactive; SF-1 act: inactive

Results for O=C(Nc1ccccc1)N1CC=C(c2ccc(F)cc2)CC1 ?
Htt clearance: inactive; M1 antagonist: -3.15; RORA act: 65.8; D1 allo mod: inactive; M1 agonist: 5.41; SF-1 act: inactive; M1 agonist conf: inconclusive; M4 ag counter: inconclusive

How did Cc1ccc(C)c(-c2nc3ccc(N)cc3[nH]2)c1 do in these assays?
Htt clearance: inactive; M1 antagonist: inactive; RORA act: inactive; D1 allo mod: inactive; M1 agonist: inactive; SF-1 act: inactive

Results for CCN1C(=O)/C(=C/N2CCc3ccccc32)SC1=S ?
Htt clearance: inactive; M1 antagonist: inactive; RORA act: inactive; D1 allo mod: inactive; M1 agonist: 86.6; SF-1 act: inactive; M1 agonist conf: 528; M4 ag counter: 491

How did OCCNc1nc(N2CCCC2)nc(N2CCCC2)n1 do in these assays?
Htt clearance: inactive
